# Reference: paper PMC4545378 (Cancer chemotherapy and pharmacology, 2015)
# Values joined by “and” are separate entries in the source; they are usually repeats but may differ in a detail not shown here. Identical values can stand only once. “Also recorded” adds a separate entry of the source. Like-named read-outs stand apart in the source and are kept apart here.
# Assays:
# ALDH3A1 = biological target: T1, ALDH3A1 (Homo sapiens, UniProt P30838); test: Metabolism using purified ALDH isoforms: ALDH3A1; assay type: biochemical; conditions: purified ALDH3A1, BEN 1000 ng/mL
# T1 sequence (P30838 1-453): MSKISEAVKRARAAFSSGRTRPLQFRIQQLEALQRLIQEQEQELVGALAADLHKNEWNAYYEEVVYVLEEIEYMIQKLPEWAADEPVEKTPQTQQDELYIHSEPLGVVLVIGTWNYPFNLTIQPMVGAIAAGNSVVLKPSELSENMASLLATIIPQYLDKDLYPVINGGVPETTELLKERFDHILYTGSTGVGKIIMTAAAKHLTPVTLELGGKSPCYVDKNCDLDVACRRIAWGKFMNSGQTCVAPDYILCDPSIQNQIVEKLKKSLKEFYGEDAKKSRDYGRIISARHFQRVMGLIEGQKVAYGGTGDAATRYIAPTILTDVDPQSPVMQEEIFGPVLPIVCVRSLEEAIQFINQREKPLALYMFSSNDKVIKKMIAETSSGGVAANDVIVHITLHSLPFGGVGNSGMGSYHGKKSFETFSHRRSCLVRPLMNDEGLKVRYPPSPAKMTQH
# [1] = humans, after 9 mg/m^2; cited from earlier work
# RBCs [2] = test: BEN metabolism in 10% RBCs with ALDH and AO inhibitor; assay type: in vitro ADME, human; conditions: for inhibition of BEN metabolism (conversion of BEN to BA) in RBC: 10% RBCs in plasma, inhibitor 150 μM
# [3] = mice, after 20 mg/kg BEN; cited from earlier work
# RXF-393 = conditions: mice, RXF-393 implanted subcutaneously or orthotopically under the renal capsule; cited from earlier work
# RBCs [4] = assay type: in vitro ADME, human; conditions: 10% RBCs, all incubations (with and without CO or N2), BEN 3 μg/mL
# RBCs [5] = test: Apparent Vmax and Km determination in 10% RBCs in plasma; assay type: in vitro ADME, human
# BEN blood partitioning = assay type: in vitro ADME, human; conditions: 50% RBCs in plasma, on ice
# Procedure, shortened: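 Blood (50% RBCs in plasma) held on ice with 1 mM disulfiram for 10 min, then dosed with test compound at 1000 ng/mL final. Blood sampled at 5–30 min and spun at 12,000 × g for 2 min; plasma acidified with H2SO4 and analysed by LC-MS/MS. Run in parallel in 100% plasma, in triplicate. Ratio taken as plasma-only concentration divided by plasma concentration from the 50%-RBC incubation.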
# ALDH2 = biological target: T2, ALDH2 (Homo sapiens, UniProt P05091); test: Metabolism using purified ALDH isoforms: ALDH2; assay type: biochemical; conditions: purified ALDH2, BEN 1000 ng/mL
# T2 sequence (P05091 18-517): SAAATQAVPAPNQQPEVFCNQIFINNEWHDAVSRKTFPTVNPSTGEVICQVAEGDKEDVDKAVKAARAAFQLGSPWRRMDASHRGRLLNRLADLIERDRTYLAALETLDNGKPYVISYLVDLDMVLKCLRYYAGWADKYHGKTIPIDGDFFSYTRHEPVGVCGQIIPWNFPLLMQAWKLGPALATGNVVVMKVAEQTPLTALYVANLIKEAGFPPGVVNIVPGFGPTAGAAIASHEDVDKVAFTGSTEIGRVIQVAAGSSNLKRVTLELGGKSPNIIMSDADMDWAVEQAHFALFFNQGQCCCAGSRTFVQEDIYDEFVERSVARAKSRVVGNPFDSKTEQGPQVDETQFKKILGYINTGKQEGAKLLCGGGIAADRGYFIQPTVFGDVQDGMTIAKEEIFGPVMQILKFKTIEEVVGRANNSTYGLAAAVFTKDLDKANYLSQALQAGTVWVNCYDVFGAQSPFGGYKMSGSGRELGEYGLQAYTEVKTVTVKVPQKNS
# purified human ALDH1A1 = biological target: T3, purified human ALDH1A1 (Homo sapiens, UniProt P00352); test: Metabolism using purified ALDH isoforms: ALDH1A1; assay type: biochemical
# T3 sequence (P00352 1-501): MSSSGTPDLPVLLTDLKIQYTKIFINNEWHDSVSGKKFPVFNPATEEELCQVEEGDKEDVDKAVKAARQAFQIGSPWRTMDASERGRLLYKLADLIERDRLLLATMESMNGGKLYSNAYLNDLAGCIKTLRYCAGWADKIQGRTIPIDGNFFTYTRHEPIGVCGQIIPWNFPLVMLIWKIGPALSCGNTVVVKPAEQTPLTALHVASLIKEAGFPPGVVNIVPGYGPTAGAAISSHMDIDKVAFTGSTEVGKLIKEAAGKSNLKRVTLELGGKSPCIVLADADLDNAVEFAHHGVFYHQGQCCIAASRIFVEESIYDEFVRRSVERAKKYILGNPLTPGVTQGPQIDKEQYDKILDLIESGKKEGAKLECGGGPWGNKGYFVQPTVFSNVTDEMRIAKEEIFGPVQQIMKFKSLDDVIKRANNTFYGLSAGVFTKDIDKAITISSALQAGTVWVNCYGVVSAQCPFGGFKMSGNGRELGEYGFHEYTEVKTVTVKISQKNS
# Procedure, shortened: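 Purified human ALDH1A1 (5 μg/mL) in […] pH 7.4 with 200 mM KCl and 4 mM DTT, plus test compound at 1000 ng/mL. Pre-incubated 10 min at 37 °C, then started with NAD or […] (1 mM) as the isozyme requires. Sampled at 0–60 min into H2SO4, acetonitrile-extracted, and parent and […] measured by LC-MS/MS. Inhibition arms used anti-ALDH1A1 antibody or disulfiram. Three independent experiments; rate normalised per μg enzyme.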
# [6] = test system: renal carcinoma cells (RCC); conditions: cited from earlier work
# ALDH5A1 = biological target: T4, ALDH5A1 (Homo sapiens, UniProt P51649); test: Metabolism using purified ALDH isoforms: ALDH5A1; assay type: biochemical; conditions: purified ALDH5A1, BEN 1000 ng/mL
# T4 sequence (P51649 48-535): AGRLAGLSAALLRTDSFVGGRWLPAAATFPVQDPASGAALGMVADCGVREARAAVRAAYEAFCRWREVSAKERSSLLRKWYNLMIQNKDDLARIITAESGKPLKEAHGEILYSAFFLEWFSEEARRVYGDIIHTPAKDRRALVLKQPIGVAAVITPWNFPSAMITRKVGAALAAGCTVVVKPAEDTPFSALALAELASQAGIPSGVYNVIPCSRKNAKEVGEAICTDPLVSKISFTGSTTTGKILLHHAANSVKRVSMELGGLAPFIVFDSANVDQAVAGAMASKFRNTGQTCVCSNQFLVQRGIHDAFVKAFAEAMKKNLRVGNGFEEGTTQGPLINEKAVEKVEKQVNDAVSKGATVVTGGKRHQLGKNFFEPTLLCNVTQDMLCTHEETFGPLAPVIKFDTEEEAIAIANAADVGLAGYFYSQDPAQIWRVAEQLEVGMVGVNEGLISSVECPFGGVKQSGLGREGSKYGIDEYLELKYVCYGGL
# [7] = cited from earlier work
# [8] = preliminary experiments; cited from earlier work
# [9] = but not plasma; cited from earlier work
# lysed RBCs = test: BEN in lysed blood; assay type: in vitro ADME, human
# Procedure, shortened: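 10% RBCs in plasma lysed by three freeze-thaw cycles and incubated at 37 °C alongside unlysed cells. Test compound added at 10 μg/mL final; sampled at 5, 60, 120 and 180 min. In a cofactor arm, NADH or NADPH (500 μM final) was added to lysed RBCs and sampling ran from 5 to 120 min. Parent quantified by LC-MS/MS.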
# CYP3A = conditions: preliminary experiments; cited from earlier work
# RBCs [10] = test: Effect of RBC concentration on BEN metabolism; assay type: in vitro ADME, human; conditions: BEN 10 μg/mL, 37 °C
# Procedure, shortened: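 RBCs taken from the bottom of the packed layer, avoiding the buffy coat, and resuspended in plasma at 0, 0.1, 1 and 10%. Test compound spiked at 10 μg/mL and incubated at 37 °C in a shaking bath. Aliquots taken from 0 to 360 min and at 24 h; remaining parent measured by LC-MS/MS.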
# [11] = Lot 4 +7 days (7 day old blood stored at 4 °C), 10% RBCs
# [12] = mean over the lots of Table 1, 10% RBCs
compound,measurement,setting,value
"Cc1cc(N(CCOS(C)(=O)=O)CCOS(C)(=O)=O)ccc1C=O [BEN, 4-[bis[2-[(methylsulfonyl)-oxy]ethyl]amino]-2-methyl-benzaldehyde]",ability of isoform to metabolize BEN,ALDH3A1,ALDH1A1 was the only isoform that showed the ability to metabolize BEN
same,exposures observed,[1],14.5 ng/mL
same,amount of BEN remaining,"RBCs [2]; control sample without inhibitor, 10% RBCs, BEN 1 μg/mL",0.5%
same,exposures observed,[3],16 ng/mL
same,antitumor activity,RXF-393,demonstrated antitumor activity
same,time after which the concentration of BEN was halved,RBCs [4],approximately 60 min
same,starting concentrations that display linear metabolism,RBCs [5]; 10% RBCs,below 400 ng/mL
same,Cl,"RBCs [5]; Lot 1 human blood, 10% RBCs",0.333 mL/min
same,Km,"RBCs [5]; Lot 1 human blood, 10% RBCs",196.3 ng/mL
same,Vmax,"RBCs [5]; Lot 1 human blood, 10% RBCs",65.44 ng/mL^−1•min^−1•[10% RBC]^−1
same,Cl,"RBCs [5]; Lot 2 human blood, 10% RBCs",0.2736 mL/min
same,Km,"RBCs [5]; Lot 2 human blood, 10% RBCs",319.5 ng/mL
same,Vmax,"RBCs [5]; Lot 2 human blood, 10% RBCs",87.42 ng/mL^−1•min^−1•[10% RBC]^−1
same,Cl,"RBCs [5]; Lot 3 human blood, 10% RBCs",0.282 mL/min
same,Km,"RBCs [5]; Lot 3 human blood, 10% RBCs",256.2 ng/mL
same,Vmax,"RBCs [5]; Lot 3 human blood, 10% RBCs",72.27 ng/mL^−1•min^−1•[10% RBC]^−1
same,Cl,RBCs [5]; [11],0.1432 mL/min
same,Km,RBCs [5]; [11],699.6 ng/mL
same,Vmax,RBCs [5]; [11],100.2 ng/mL^−1•min^−1•[10% RBC]^−1
same,Cl,"RBCs [5]; Lot 4 human blood, 10% RBCs",0.1859 mL/min
same,Km,"RBCs [5]; Lot 4 human blood, 10% RBCs",609.8 ng/mL
same,Vmax,"RBCs [5]; Lot 4 human blood, 10% RBCs",113.4 ng/mL^−1•min^−1•[10% RBC]^−1
same,Cl,"RBCs [5]; Lot 5 human blood, 10% RBCs",0.1588 mL/min
same,Km,"RBCs [5]; Lot 5 human blood, 10% RBCs",481.8 ng/mL
same,Vmax,"RBCs [5]; Lot 5 human blood, 10% RBCs",76.5 ng/mL^−1•min^−1•[10% RBC]^−1
same,Cl,"RBCs [5]; Lot 6 human blood, 10% RBCs",0.1836 mL/min
same,Km,"RBCs [5]; Lot 6 human blood, 10% RBCs",371.2 ng/mL
same,Vmax,"RBCs [5]; Lot 6 human blood, 10% RBCs",68.16 ng/mL^−1•min^−1•[10% RBC]^−1
same,Average apparent Km,"RBCs [5]; human RBC, abstract",373 ng/mL
same,"Cl, Mean",RBCs [5]; [12],0.22 mL/min
same,"Vmax, Mean",RBCs [5]; [12],83.3 ng/mL^−1•min^−1•[10% RBC]^−1
same,time by which the equilibrium between RBCs and plasma was complete,BEN blood partitioning,≤ 5 min
same,average plasma to whole blood partition ratio,"BEN blood partitioning; disulfiram 1 mM, BEN 1000 ng/mL, triplicate",1.25 ± 0.08
same,ability of isoform to metabolize BEN,ALDH2,ALDH1A1 was the only isoform that showed the ability to metabolize BEN
same,ability of isoform to metabolize BEN,"purified human ALDH1A1; purified ALDH1A1, BEN 1000 ng/mL",showed the ability to metabolize BEN
same,rate of disappearance of BEN,"purified human ALDH1A1; three independent experiments, 5 μg/mL purified enzyme, BEN 1000 ng/mL, 37 °C",0.172 ng/min/μg of enzyme and 0.224 ng/min/μg of enzyme and 0.154 ng/min/μg of enzyme
same,activity in the NCI 60 cell line screen,[6],specific activity against renal carcinoma cells (RCC)
same,ability of isoform to metabolize BEN,ALDH5A1,ALDH1A1 was the only isoform that showed the ability to metabolize BEN
same,in vitro half-life in plasma,[7],22 min
same,metabolism in cytosolic fraction,[8],oxidized
same,conversion in whole blood,[9],rapidly converted to its carboxylic acid analogue (BA)
same,metabolism of BEN by lysed RBCs,"lysed RBCs; 10% RBCs lysed by freeze-thaw, no cofactor added",did not metabolize BEN
same,metabolism of BEN by lysed RBCs,lysed RBCs; 10% lysed RBCs + NADH 500 μM,restored the ability of lysed RBCs to metabolize BEN
same,metabolism of BEN by lysed RBCs,lysed RBCs; 10% lysed RBCs + NADPH 500 μM,partially restored the ability of lysed RBCs to metabolize BEN
same,metabolism in liver microsomal fraction,CYP3A,undergoes N-dealkylation
same,BEN remaining,"RBCs [10]; 10% RBCs, after 6 hours",5%
same,BEN remaining,"RBCs [10]; 10% RBCs, after one hour",54%
same,BEN remaining,"RBCs [10]; no RBCs, after 6 hours",59%
same,BEN remaining,"RBCs [10]; no RBCs, after one hour",99%
CCN(CC)C(=S)SSC(=S)N(CC)CC [disulfiram],inhibition of BEN metabolism (conversion of BEN to BA) in RBC,RBCs [2]; BEN 1 μg/mL,inhibited; also recorded: almost complete inhibition
same,inhibition of BEN metabolism by purified ALDH1A1,"purified human ALDH1A1; reaction mixture with 4 mM DTT, antibodies at 100x",did not inhibit
CC1=CC(=O)c2ccccc2C1=O [menadione],inhibition of BEN metabolism compared with vehicle control,"RBCs [2]; 3 mM menadione, 1.5% DMSO v:v, 10% RBCs",DMSO alone (1.5% DMSO v:v) caused the same extent of inhibition
same,inhibition of BEN metabolism (conversion of BEN to BA) in RBC,RBCs [2]; BEN 1 μg/mL,not inhibited; also recorded: only a partial inhibitory effect
